# Data published in ChEMBL document CHEMBL1138019, “Synthesis and antitumor activity of 4-hydroxycoumarin derivatives” (Bioorg Med Chem Lett, 2004).
# Assays:
# Assay type in all cases: functional, cell-based
# XF498 [1] = assay: Concentration required for inhibiting proliferation of human brain tumor cell line XF 498 after 72 hr of incubation was determined; settings: XF498, 72 h
# Method in brief: (§1)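 SRB assay. Cells were passaged with trypsin-EDTA, seeded at 1–2 · 10^4 cells/well and grown for 24 h. Compounds dissolved in culture medium were added in triplicate and incubated 48 h at 37 C, 5% CO2. Cells were fixed with 10% cold TCA, stained with 0.4% SRB in 1% acetic acid, and the dye was solubilized in 10 mM Tris base (pH 10.5). Absorbance was read at 520 nm. IC50 is the concentration giving 50% inhibition.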
# HCT-15 = assay: Concentration required for inhibiting proliferation of human colon tumor cell line HCT-15 after 72 hr of incubation was determined; settings: HCT-15, 72 h; method in brief: as §1
# SK-MEL-2 [2] = assay: Concentration required for inhibiting proliferation of human melanoma tumor cell line SK-MEL-2 after 72 hr of incubation was determined; settings: SK-MEL-2, 72 h; method in brief: as §1
# A549 = assay: Concentration required for inhibiting proliferation of human lung tumor cell line A549 after 72 hr of incubation was determined; settings: A549, 72 h; method in brief: as §1
# SK-OV-3 = assay: Concentration required for inhibiting proliferation of human ovarian tumor cell line SK-OV-3 after 72 hr of incubation was determined; settings: SK-OV-3, 72 h; method in brief: as §1
# XF498 [3] = assay: Concentration required for inhibiting proliferation of human brain tumor cell line XF 498 by 50% after 72 hr of incubation was determined; settings: XF498, 72 h; method in brief: as §1
# SK-MEL-2 [4] = assay: Concentration required for inhibiting proliferation of human melanoma tumor cell line SK-MEL-2 by 50% after 72 hr of incubation was determined; settings: SK-MEL-2, 72 h; method in brief: as §1
Compound,IC50 (HCT-15),IC50 (SK-MEL-2 [2]),IC50 (A549),IC50 (SK-OV-3),IC50 (XF498 [1]),IC50 (XF498 [3]),IC50 (SK-MEL-2 [4])
COc1cc([C@@H]2c3cc4c(cc3[C@@H](O[C@@H]3O[C@@H]5CO[C@@H](C)O[C@H]5[C@H](O)[C@H]3O)[C@H]3COC(=O)[C@H]23)OCO4)cc(OC)c1O [ETOPOSIDE],1.45 µM,–,1.06 µM,3.46 µM,–,3.14 µM,4.13 µM
CCC1(c2ccccc2)CC(=O)C(C2CC(c3ccc(OC)cc3)Cc3ccccc32)=C(O)O1 (stereo not given),> 10 µM,> 10 µM,> 10 µM,> 10 µM,> 10 µM,–,–
CCCC1(CCc2ccccc2)CC(=O)C(C2CC(c3ccc(-c4ccc(Br)cc4)cc3)Cc3ccccc32)=C(O)O1 (stereo not given),> 10 µM,> 10 µM,> 10 µM,> 10 µM,> 10 µM,–,–
CCC1(c2ccccc2)CC(=O)C(C2CC(c3ccc(-c4ccc(Br)cc4)cc3)Cc3ccccc32)=C(O)O1 (stereo not given),> 10 µM,> 10 µM,> 10 µM,> 10 µM,> 10 µM,–,–

# Now from value to compound, other results behind:
IC50 (HCT-15),IC50 (SK-MEL-2 [2]),IC50 (A549),IC50 (SK-OV-3),Compound,IC50 (XF498 [1]),IC50 (XF498 [3]),IC50 (SK-MEL-2 [4])
> 10 µM,> 10 µM,> 10 µM,> 10 µM,CCC1(c2ccccc2)CC(=O)C(C2CC(c3ccc(OCc4ccc(C(F)(F)F)cc4)cc3)Cc3ccccc32)=C(O)O1 (stereo not given),> 10 µM,–,–
> 10 µM,> 10 µM,> 10 µM,> 10 µM,COc1ccc(C2Cc3ccccc3C(C3=C(O)OC(C)(c4ccccc4)CC3=O)C2)cc1 (stereo not given),> 10 µM,–,–
6.71 µM,8.51 µM,8.13 µM,5.74 µM,CCC1(c2ccccc2)CC(=O)C(C(CC(=O)c2ccc(-c3ccc(Br)cc3)cc2)c2ccccc2)=C(O)O1 (stereo not given),6.59 µM,–,–
> 10 µM,> 10 µM,> 10 µM,> 10 µM,CCCC1(c2ccccc2)CC(=O)C(C(CC(=O)c2ccc(-c3ccc(Br)cc3)cc2)c2ccccc2)=C(O)O1 (stereo not given),> 10 µM,–,–
8.59 µM,8.54 µM,9.18 µM,5.69 µM,CC1(c2ccccc2)CC(=O)C(C(CC(=O)c2ccc(-c3ccc(Br)cc3)cc2)c2ccccc2)=C(O)O1 (stereo not given),6.73 µM,–,–
1.31 µM,2.05 µM,1.83 µM,1.8 µM,CC1(c2ccccc2)CC(=O)C(C2CC(c3ccc(-c4ccc(Br)cc4)cc3)Cc3ccccc32)=C(O)O1 (stereo not given),1.36 µM,–,–
